# Only some compounds are listed: those with a hit (about 0.77% of all), similar ones and a draw of the others.
# hIAP activ: human IAP activation; P09923; purified human IAP, CDP-Star luminescence, 30 min; stronger effect = higher value; 1 = vehicle-only enzyme, 0 = enzyme-free background; activation factor at 10 µM; hit rate 0.16% among 330,000;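 active = activation factor of the enzyme at least 2-fold when tested at 20 µM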
# Target sequence (P09923 whole entry, looked up): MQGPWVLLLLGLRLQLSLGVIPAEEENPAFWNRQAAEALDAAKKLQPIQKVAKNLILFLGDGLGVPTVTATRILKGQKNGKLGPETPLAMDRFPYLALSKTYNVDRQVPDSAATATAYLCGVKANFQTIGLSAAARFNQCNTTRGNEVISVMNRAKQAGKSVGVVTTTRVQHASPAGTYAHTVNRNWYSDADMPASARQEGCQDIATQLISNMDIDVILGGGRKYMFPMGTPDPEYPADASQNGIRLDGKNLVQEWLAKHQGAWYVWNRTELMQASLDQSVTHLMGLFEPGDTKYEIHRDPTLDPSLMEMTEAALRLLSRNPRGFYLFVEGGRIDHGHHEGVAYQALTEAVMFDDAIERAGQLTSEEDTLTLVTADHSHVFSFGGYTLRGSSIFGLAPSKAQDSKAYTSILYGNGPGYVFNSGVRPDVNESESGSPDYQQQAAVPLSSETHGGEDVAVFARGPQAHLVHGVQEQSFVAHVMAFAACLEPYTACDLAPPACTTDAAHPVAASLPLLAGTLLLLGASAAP
# mIAP inh: mouse IAP inhibition; purified mouse IAP, CDP-Star luminescence, 30 min; inhibition, % at 10 µM; hit rate 0.2% among 330,000;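 active = inhibition of at least 40% at 10 µM in the primary screen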;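 also: plate controls were DMSO with enzyme for no effect and no enzyme wells for full effect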
# bIAP inhibitor: blocks bovine intestinal alkaline phosphatase activity | purified bovine IAP, CDP-star luminescence, 30 min | inhibition, % at 20 µM | 190,000 tested, under 10 active;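 active = over 50% inhibition of intestinal alkaline phosphatase at 20 µM in the single-dose screen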
#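 System: purified bovine intestinal alkaline phosphatase (IAP) enzyme; Input: IAP diluted 1/65,000,000 in the well; Measured by: CDP-star luminescence signal; Compound dosing: 20 µM single dose; Incubation: 30 min reaction at room temperature.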
# hIAP inh: blocks human intestinal alkaline phosphatase | purified IAP, CDP-Star luminescence, 30 min | inhibition, % at 10 µM | hit rate 0.12% among 330,000 | AID 2544;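 active = inhibition reaching a set limit with compound at 10 µM in the primary screen, cut at about 35% in these data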;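 also: plate controls were DMSO wells with enzyme for no effect and no-enzyme buffer wells for full effect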
# bIAP activator: increases bovine intestinal alkaline phosphatase activity; purified bovine IAP, CDP-star luminescence, 30 min; stronger effect = higher value; fold of DMSO-control signal, blank-subtracted; activation factor at 20 µM; hit rate 0.17% among 200,000;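 active = activation factor of 2 or more at 20 µM, a signal rise over negative controls twice the positive control's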
# mIAP act: increases mouse intestinal alkaline phosphatase activity; muIAP, CDP-Star luminescence, 30 min; stronger effect = higher value; 1 = vehicle-only enzyme signal, 0 = enzyme-free wells; activation factor at 10 µM; hit rate 0.24% among 330,000; AID 2805;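 active = activation factor of at least 2 at 20 µM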
#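 System: mouse IAP enzyme. Reagent: CDP-Star chemiluminescent phosphatase substrate. Benchmarks: DMSO wells, no-enzyme wells. Times: 30 min enzyme-substrate-compound incubation at room temperature. Detection: luminescence from enzymatic CDP-Star hydrolysis. Doses: test compounds delivered from DMSO solution.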
# * marks the source's active call; other numbers are inactive results; i = inactive; · = not tested or not shown.
SMILES,hIAP activ,mIAP inh,bIAP inhibitor,hIAP inh,bIAP activator,mIAP act
O=C(Cc1cccc2ccccc12)N/N=C/c1ccc(OC(=O)/C=C/c2ccco2)cc1,0.94,63*,7,6,0.9,0.37
O=C1NC(=S)S/C1=C\c1coc2ccc(O)cc2c1=O,0.87,46*,·,13,·,0.54
O=C(NCCc1ccccc1)c1n[nH]c2ccccc12,0.81,-2,-96,19,2*,1
CCCCCCc1ccc(N2C[C@H](CCCCC)[C@@H](CC(=O)NCc3ccccc3)C2=O)cc1,0.91,-134,·,9,·,2.3*
Cc1csc2c(N3CCN(C(=O)NC(C)(C)C)CC3)ncnc12,0.97,1,·,2,·,0.99
Cc1ccc(O)c(-c2cc(C(=O)NCc3ccncc3)[nH]n2)c1,1,2,-106,0,2.1*,0.98
C=CCN=C(NC#N)SCCc1ccccc1,1,0,34,0,0.7,0.99
CS(=O)(=O)Nc1ccc(C(=O)Nc2ccccc2-c2ccccc2)cc1,0.88,-13,·,12,·,1.1
Fc1cccc(NC(=S)NCc2ccccc2Cl)c1,0.96,-203,·,4,·,3*
Cc1nc2ccccn2c1C(=O)NNC(=S)Nc1ccc(Cl)cc1,0.93,13,4,7,1,0.87
COc1ccc(C(=O)CSc2[nH]c(=O)cc(C(F)(F)F)c2C#N)cc1,0.98,9,·,2,·,0.91
Cc1ccc(-n2nc(C)c3c2OC(N)=C(C#N)C3c2ccncc2)cc1 (centres undefined),0.86,7,10,14,0.9,0.93
Cc1ccc(-n2ncc3c(N4CCCC(C)C4)ncnc32)c(C)c1 (centres undefined),1.1,44*,·,-11,·,0.56
CCC(=O)Nc1cccc(-c2nnc(-c3cccc(NC(=O)CC)c3)o2)c1,0.95,44*,5,5,1,0.56
COc1ccc2[nH]c3c(c2c1)CCN1C(=O)C(CC(=O)NCCc2ccccn2)C[C@H](C(=O)N2CCCCC2)[C@@]31C (some centres undefined),·,-9,·,·,·,1
COc1ccc(N(CC(=O)Nc2ccc(Cc3ccncc3)cc2)S(=O)(=O)c2ccccc2)cc1,1.2,-135,·,-22,·,2.4*
CC(=O)c1ccc(OCc2ccc(Oc3c(Cl)cccc3[N+](=O)[O-])cc2)cc1,3*,10,9,-204,0.9,0.9
O=C(Cn1c(=O)cnc2ccccc21)NNC(=O)c1ccccc1Cl,1.1,7,·,-7,·,0.93
Cc1ccc(NC(=O)CN(C)C(=O)c2cccnc2Nc2cccc(C(F)(F)F)c2)cc1,0.91,-4,·,10,·,1
CCCCCCc1ccc(N2C[C@H](Cc3ccccc3)[C@@H](CC(=O)NCc3ccc(OC)cc3)C2=O)cc1,0.85,-100,·,14,·,2
CCCN1C=CC(=C/C=C(\C#N)C(=O)OCC)C=C1,0.63,26,49,37*,0.5,0.74
Cc1ccccc1NC(=O)CN1CCC(NC(=O)Nc2ccccc2)CC1,1.4,-12,-129,-44,2.3*,1.1
Cn1cc(/C=C(\NC(=O)c2ccccc2Cl)C(=O)NCCCN2CCOCC2)c2ccccc21,1.1,-1,·,-9,·,1
O=C(Nc1ccccc1)Nc1ccc(Br)cc1F,0.83,-81,14,17,0.9,1.8
COc1cccc(NC(=O)Nc2cc(Cl)ccc2C)c1,0.84,-123,-16,16,1.2,2.2*
SMILES,hIAP activ,mIAP inh,bIAP inhibitor,hIAP inh,bIAP activator,mIAP act
C[n+]1ccn(CC(=O)c2ccc(Cl)cc2)c1,1,7,-148,-4,2.5*,0.93
COc1ccc(C)cc1S(=O)(=O)n1nc(C)cc1C,1.1,5,-8,-13,1.1,0.95
FC(F)Sc1ccc(NC(=S)NCc2ccccc2)cc1,1,-106,8,0,0.9,2.1*
O=C(CN1CCN(C(=O)C2CCCO2)CC1)Nc1ccc(Cl)cc1 (centres undefined),0.87,-3,·,13,·,1
N#CCc1nn2c3c(cnc2c1C#N)C(=O)CCC3,1.1,-1,-11,-5,1.1,1
Cc1noc(C)c1NC(=O)N(C)C[C@H]1Oc2ccc(NC(=O)Nc3ccc(C(F)(F)F)cc3)cc2C(=O)N([C@H](C)CO)C[C@@H]1C,1.1,-155,·,-10,·,2.5*
O=C(CNC(=S)NC(=O)c1cccs1)c1ccccc1,0.9,20,-4,10,1,0.8
CSc1cccc(NC(=O)Nc2nc3c(C)cccc3s2)c1,1.2,-115,·,-20,·,2.1*
COc1ccc(C(=O)NNC(=S)NC(=O)C(C)(C)C)cc1,2.1*,-6,-71,-109,1.7,1.1
Cc1ccc(C)c(OCCC(=O)Nc2cc(S(=O)(=O)N3CCCCC3)ccc2C)c1,0.99,-48,·,1,·,1.5
O=C(Nc1cccc(C(F)(F)F)c1)Nc1ccc(N2CCCC2)c(S(=O)(=O)Nc2ccccc2Cl)c1,1.1,-110,30,-12,0.7,2.1*
COc1ccc(S(=O)(=O)N(C)C[C@H]2Oc3ccc(NC(=O)NC(C)C)cc3C(=O)N([C@H](C)CO)C[C@@H]2C)cc1,1.1,-43,·,-12,·,1.4
CC(=O)n1cc(N(C(=O)CCl)c2ccc([N+](=O)[O-])cc2)c2ccccc21,1.1,5,·,-12,·,0.95
COc1ccc(NC(=O)Nc2ccc(F)c(Cl)c2)cc1,0.91,-89,3,9,1,1.9
CN(C(=O)CNC(=O)c1ccc(Br)o1)C1CCCCC1,1.1,8,·,-14,·,0.92
Cc1nn(-c2ccccc2)c(C)c1/C=C/C(=O)OCC(=O)Nc1ncc(Cl)cc1Cl,0.95,-11,i,5,11*,1.1
Cc1ccc(NC(=O)N/C=C/c2ccccc2)cc1,0.95,-123,16,5,0.8,2.2*
O=C1c2ccccc2S(=O)(=O)c2cc(N3CCc4ccccc4C3)ccc21,0.92,43*,·,8,·,0.57
NC(=S)NN=Cc1ccc(-c2ccc(S(=O)(=O)Nc3ncccn3)cc2)o1,1.2,42*,·,-16,·,0.58
COc1ccccc1N1CC=C(c2cccc([N+](=O)[O-])c2)NC1=O,1.1,9,·,-6,·,0.91
Cc1noc(C)c1COC(=O)c1ccc(-c2nc3ccccc3s2)s1,1,42*,2,-2,1,0.58

# Compound activity from PubChem BioAssay.
